Measured values published in PMC4180501 (Biochimica et biophysica acta, 2012).
Residue numbers refer to the chain shown, from its start. pKd: −log10 of the molar value.

What was measured:
GK-WT = molecular target: T1, GK-WT (Homo sapiens, UniProt P35557); assay: D-glucose binding by tryptophan fluorescence titration; details: for ΔG of glucose binding / ΔH of glucose binding / ΔS of glucose binding: pure wild type GK, 25 °C, pH 7.3, Vant Hoff plot
T1 sequence (P35557 1-465): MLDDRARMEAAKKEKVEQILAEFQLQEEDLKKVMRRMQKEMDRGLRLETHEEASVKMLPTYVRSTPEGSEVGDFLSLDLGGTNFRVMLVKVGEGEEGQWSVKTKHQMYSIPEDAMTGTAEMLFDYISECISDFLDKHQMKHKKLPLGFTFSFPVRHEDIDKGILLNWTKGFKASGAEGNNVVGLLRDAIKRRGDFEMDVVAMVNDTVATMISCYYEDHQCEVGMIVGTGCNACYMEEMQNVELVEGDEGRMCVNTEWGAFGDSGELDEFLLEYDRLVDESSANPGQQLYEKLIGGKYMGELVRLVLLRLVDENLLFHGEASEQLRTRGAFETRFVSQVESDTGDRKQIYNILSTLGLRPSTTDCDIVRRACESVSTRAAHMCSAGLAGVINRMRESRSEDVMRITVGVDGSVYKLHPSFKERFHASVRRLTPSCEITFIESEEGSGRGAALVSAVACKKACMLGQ

GK-W167 (W99R/W257F) [1] = molecular target: T2, GK-W167 (W99R/W257F) (Homo sapiens, UniProt P35557, W257F/W99R); assay: NADP+-coupled spectrophotometric kinetic assay; type: biochemical; details: W-167, no GKA
T2 sequence (P35557 1-465 W99R/W257F): T1 sequence (P35557 1-465) with W99R, W257F
Procedure, shortened: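 Recombinant human β-cell glucokinase single-Trp variant, expressed in E. coli as a GST fusion and sequence-verified. Catalytic parameters came from an NADP+-coupled spectrophotometric assay run with or without 30% glycerol. Hill coefficient and glucose S0.5 were obtained by fitting v/Vmax = [glucose]^H/(K′+[glucose]^H), with […].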

GK-W99 (W167F/W257F) = molecular target: T3, GK-W99 (W167F/W257F) (Homo sapiens, UniProt P35557, W167F/W257F); assay: DSC thermal denaturation; details: W-99 in buffer, 300 mM D-glucose
T3 sequence (P35557 1-465 W167F/W257F): T1 sequence (P35557 1-465) with W167F, W257F
Procedure, shortened: (§1)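 Samples were degassed and scanned by DSC at 0.25 degree/min against a reference holding everything except protein. Tm and calorimetric ΔH were taken by integrating the Cp-vs-temperature thermogram; Cpm is the apparent heat capacity at the maximum.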

GK-W167 (W99R/W257F) [2] = molecular target: T2, GK-W167 (W99R/W257F); assay: DSC thermal denaturation; details: W-167 in buffer, 300 mM D-glucose
Procedure, shortened: as §1

GK- W257 (W99R/W167F) = molecular target: T4, GK- W257 (W99R/W167F) (Homo sapiens, UniProt P35557, W167F/W99R); assay: DSC thermal denaturation; details: W-257 in buffer, 300 mM D-glucose
T4 sequence (P35557 1-465 W99R/W167F): T1 sequence (P35557 1-465) with W99R, W167F
Procedure, shortened: as §1

## OC[C@H]1OC(O)[C@H](O)[C@@H](O)[C@@H]1O (stereo partly drawn) [D-glucose]
GK-WT; D-glucose binding KD, GK-WT, no GKA, 20% glycerol
  pKd: 2.74
GK-WT; D-glucose binding KD, GK-WT, no GKA, no glycerol
  pKd: 2.13
GK-WT; glucose KD, 11 °C, absence of glycerol
  pKd: 1.86
GK-WT; glucose KD, 45 °C, presence of glycerol
  pKd: 2.94
GK-WT; 20% glycerol
  ΔG of glucose binding: -3.82 kcal/mol
  ΔH of glucose binding: 4.78 ± 0.72 kcal/mol
  ΔS of glucose binding: 120+/−9 J/mol*K
GK-WT; no glycerol
  ΔG of glucose binding: -3.13 kcal/mol
  ΔH of glucose binding: 8.13 ± 0.48 kcal/mol
  ΔS of glucose binding: 157+/−4 J/mol*K
GK-W167 (W99R/W257F) [1]; 30% glycerol
  Glucose S0.5: 0.82 mM
  kcat: 26.2 s⁻¹
  nH (Hill coefficient towards glucose): 1.32
GK-W167 (W99R/W257F) [1]; no glycerol
  Glucose S0.5: 2.28 mM
  kcat: 69.9 s⁻¹
  nH (Hill coefficient towards glucose): 1.53
GK-W99 (W167F/W257F)
  Cp^m: 100.8 kJ/mol/°C
  ΔH thermal denaturation: 102 kcal/mol
GK-W99 (W167F/W257F); DSC
  Tm: 49.6 °C
GK-W167 (W99R/W257F) [2]
  Cp^m: 90.4 kJ/mol/°C
  ΔH thermal denaturation: 97.99 kcal/mol
GK-W167 (W99R/W257F) [2]; DSC
  Tm: 53.4 °C
GK- W257 (W99R/W167F)
  Cp^m: 122.6 kJ/mol/°C
  ΔH thermal denaturation: 158 kcal/mol
GK- W257 (W99R/W167F); DSC
  Tm: 51.2 °C
